Experimental data reported in the array DNA melting data of Ke et al. (doi:10.1101/2024.01.08.574731).

Key:
[1] = folding enthalpy; higher = less favourable; fluorescence melt of hairpins on a sequencing array, two-state fit; conditions: sodium 0.088 M
Summary of the method: (§1)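 To match UV melts, fitted temperatures were raised by 9.35 °C. These fits were bootstrapped two-state models that gave melting temperature and folding enthalpy, combined by inverse variance over four replicates. The input was normalised Cy3 fluorescence of library hairpins with annealed Cy3 and quencher oligos on a sequenced MiSeq flow cell, imaged in 50 mM Na-HEPES pH 8.0, 25 mM NaCl in 2.5 °C steps up to 60 °C.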

[2] = melting temperature; fluorescence melt of hairpins on a sequencing array, two-state fit, raised by 9.35 °C to match UV melts; conditions: sodium 0.088 M
Summary of the method: as §1

Sequence	folding enthalpy [1] [kcal/mol]	Tm [2] [°C]
GTCCGACGAAAGTCTGAC (((.(((....))).)))	-27.1	49.1
GTCCGCCGAAAGGCAGAC (((.(((....))).)))	-21.7	54.2
GTCCGCGAAAGCGGAGAC ((((((....)))..)))	-7	56.8
GTCCGCGAAAGCGGTGAC ((((((....)))..)))	-8.67	41
GTCCGCGAAAGCGTAGAC ((((((....)))..)))	-16.7	43
GTCCGCGAAAGCGTGGAC ((((((....)))..)))	-16.9	54.8
GTCCGCGGAAACGTGGAC ((((.((....)).))))	-43.5	62
GTCCGTCCGAAAGGAGAC (((..(((....))))))	-11.8	29.1
GTCCGTGCGAAAGCAGAC (((..(((....))))))	-13.8	32.4
GTCCGTGGAAACATGGAC ((((.((....)).))))	-36.9	53.6
GTCCGTGGAAACATGGGC (.((.((....)).)).)	-24.9	44.9
GTCCGTGGAAACGCGGAC (((((.(....).)))))	-39.8	62.2
GTCCTAACGAAAGTTGAC (((..(((....))))))	-10.9	26.6
GTCCTACCGAAAGGTGAC (((..(((....))))))	-11.1	32.5
GTCCTAGGAAACTAGGAC (((((((....)))))))	-51	57.2
GTCCTCCGAAAGGACGAC (((.(((....))).)))	-26.1	49.7
GTCCTCGAAAGAGACGAC ((((((....)))..)))	-20	42
GTCCTCGAAAGAGATGAC ((((((....)))..)))	-16.2	33.4
GTCCTCGAAAGAGCGAC ((((((....))).)))	-21.4	45.4
GTCCTCGAAAGAGTAGAC ((((((....)))..)))	-19.8	35.9
GTCCTCTCGAAAGAGGAC (((..(((....))))))	-36.2	58.5
GTCCTGCCGAAAGGCGAC (((..(((....))))))	-9.38	33.2
GTCCTGGAAACAGGAC ((((((....))))))	-38.6	63

Sequence	folding enthalpy [1] [kcal/mol]	Tm [2] [°C]
GTCCTGGGAAACCAAGAC (((.(((....))).)))	-22.4	34.5
GTCCTGGGAAACTGGGAC ((((..(....)..))))	-26.5	44.8
GTCCTTGGAAACAAGGAC (((((((....)))))))	-38.8	59.8
GTCCTTGGAAACAAGGGC (.(((((....))))).)	-36.7	52.3
GTCCTTGGAAACAGGGAC ((((.((....)).))))	-33	46.4
GTCCTTGGAAACGAGGAC (((((.(....).)))))	-40.8	50.7
GTCGAACGAAAGTTGAC (((.(((....))))))	-23.4	46.3
GTCGAACGAAAGTTTGAC (((.(((....))).)))	-42.2	54.5
GTCGAAGAAATTCGAC ((((((....))))))	-35.6	56.2
GTCGAAGCGAAAGCTGAC (((..(((....))))))	-14.8	46.5
GTCGAAGGAAACTTTGGC (.(.(((....))).).)	-22.4	29.9
GTCGACACGAAAGTGGAC (((..(((....))))))	-13.9	41.2
GTCGACGAAAGTCGGAC ((((((....))).)))	-14.3	58.1
GTCGACGCGAAAGCGGAC (((..(((....))))))	-12.8	45.4
GTCGACGGAAACGTCAAC ((.((((....)))).))	-15.6	43.5
GTCGACGGAAACGTCGGC (.(((((....))))).)	-22.3	64.8
GTCGACGGAAACGTTGAC (((.(((....))).)))	-45.5	56.3
GTCGACTCGAAAGAGGAC (((..(((....))))))	-16.9	35.6
GTCGATGGAAACATTGAC (((.(((....))).)))	-36.2	48.3
GTCGATTCGAAAGAAGAC (((..(((....))))))	-13	29.7
GTCGCACCGAAAGGTGAC (((..(((....))))))	-8.3	35
GTCGCACGAAAGTGAGAC (((.(((....))).)))	-30.6	59.5
GTCGCAGGAAACTACGAC ((((.((....)).))))	-32.1	46.3

Sequence	folding enthalpy [1] [kcal/mol]	Tm [2] [°C]
GTCGCAGGAAACTGCAAC ((.((((....)))).))	-16.7	41.1
GTCGCCACGAAAGTGGAC (((..(((....))))))	-9.49	35.7
GTCGCCCCGAAAGGGGAC (((..(((....))))))	-9.73	40.1
GTCGCCGAAAGGCAAGAC ((((((....)))..)))	-15.4	49.8
GTCGCCGAAAGGCAGAC ((((((....))).)))	-17.7	61.7
GTCGCCGAAAGGCCTGAC ((((((....)))..)))	-12.4	31.8
GTCGCCGAAAGGCGTGAC ((((((....)))..)))	-8.03	36.3
GTCGCCGAAAGGCTTGAC ((((((....)))..)))	-12.1	39.7
GTCGCCGGAAACGGCAAC ((.((((....)))).))	-11.2	47.1
GTCGCTCGAAAGAGGGAC (((.(((....))).)))	-44.3	63.2
GTCGCTGGAAACAGCAAC ((.((((....)))).))	-15	41.7
GTCGCTGGAAACGGTGAC (((.(.(....).).)))	-28.6	44.2
GTCGGAACGAAAGTTGAC (((..(((....))))))	-10.8	32.7
GTCGGAGCGAAAGCTGAC (((..(((....))))))	-22.1	44.3
GTCGGAGGAAACTTCGAC ((((.((....)).))))	-47.7	51
GTCGGCGAAAGCCAAGAC ((((((....)))..)))	-15.2	49.9
GTCGGCGAAAGCCAGGAC ((((((....)))..)))	-13.7	49.9
GTCGGCGAAAGCCCAGAC ((((((....)))..)))	-13.5	42.7
GTCGGCGAAAGCCCGAC ((((((....))).)))	-21.9	64.7
GTCGGCGAAAGCCCGGAC ((((((....)))..)))	-14.2	42.4
GTCGGCGAAAGCCTCGAC ((((((....)))..)))	-14.7	42.4
GTCGGCGGAAACACCGAC (((((.(....).)))))	-37.9	55.3
GTCGGCGGAAACGCCAAC ((.((((....)))).))	-12.7	48.2

Sequence	folding enthalpy [1] [kcal/mol]	Tm [2] [°C]
GTCGGCGGAAACGCTGAC (((.(((....))).)))	-39.3	63.1
GTCGGCGGAAACGCTGGC (.(.(((....))).).)	-21.2	50.5
GTCGGGCCGAAAGGCGAC (((..(((....))))))	-14.5	51
GTCGGGCGAAAGCCGGAC (((.(((....))).)))	-27.7	67.7
GTCGGGGGAAACCCCGGC (.(((((....))))).)	-22	62.5
GTCGGGTCGAAAGACGAC (((..(((....))))))	-19.8	47.4
GTCGGTGCGAAAGCAGAC (((..(((....))))))	-14.2	45.2
GTCGTAGAAATACGAC ((((((....))))))	-38	56
GTCGTATCGAAAGATGAC (((..(((....))))))	-20	34.1
GTCGTCGAAAGACAAGAC ((((((....)))..)))	-20	44.7
GTCGTCGAAAGACACGAC ((((((....)))..)))	-16.7	48.1
GTCGTCGAAAGACGGGAC ((((((....)))..)))	-10.3	41.4
GTCGTGCGAAAGCAGGAC (((.(((....))).)))	-35.9	64.5
GTCGTTCCGAAAGGAGAC (((..(((....))))))	-22	35.1
GTCGTTCGAAAGAAGGAC (((.(((....))).)))	-38.1	52.2
GTCGTTGAAAAACGAC ((((((....))))))	-35.2	61.6
GTCGTTGGAAACAACAAC ((.((((....)))).))	-17.7	34.8
GTCGTTGGAAACAACGAC (((((((....)))))))	-41.6	67.6
GTCGTTGGAAACAACGGC (.(((((....))))).)	-39.6	55.1
GTCGTTGGAAACAGTGAC (((..((....))..)))	-13.5	32.4
GTCTAAACGAAAGTTGAC (((..(((....))))))	-17.7	34.5
GTCTAACGAAAGTTGAC (((.(((....))))))	-24.9	43.6
